The results in this text go back to publication PMC11912358 (RSC Advances, 2025).

The nature of data set [1]: Cytotoxicity assay using cell-counting kit-8. The data set is classed as cell-based. In a few lines: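 HeLa cells (5 × 10³) exposed to dye-labelled (Alexa Fluor 647) tripeptides carrying perfluoroalkyl or alkyl chains for 1 h. Viability read with the CCK-8 reagent, and IC50 reported from this read-out.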
Data set [2] deals with HeLa cells. The data set is described as follows: Cellular uptake by flow cytometry. The data set is classed as cell-based. The settings on record: 150 nM peptide, 1 h, 37 °C, 5% CO2, serum-free medium, AF647 fluorescence, AF647-NEt2 control as reference. For orientation: Flow cytometry measures light scatter and fluorescence of single cells or particles in a stream.

For the compound `C[C@H](NC(=O)CCCCCC1(C)C(=CC=CC=CC2=[N+](CCCS(=O)(=O)[O-])c3ccc(S(=O)(=O)O)cc3C2(C)C)N(CCCS(=O)(=O)O)c2ccc(S(=O)(=O)O)cc21)C(=O)N[C@@H](CC(=O)Nc1ccc(C(F)(F)C(F)(F)C(F)(F)C(F)(F)C(F)(F)C(F)(F)C(F)(F)C(F)(F)F)cc1)C(=O)N[C@@H](Cc1ccccc1)C(N)=O` (some centres unmarked) [AF647-RF-tripeptide (RF = C8F17)], the half-maximal inhibitory concentration (IC50) in data set [1] came to 41 ± 9 µM. For the same compound, the “Cellular uptake efficiency (fluorescence intensity of cells, RFI)” value in data set [2] is listed as “comparable cellular uptake efficiencies”.

Usually IC50 stands for the concentration needed to halve the response being measured. A low value points to greater potency in that assay.
